Assay results published in ChEMBL document CHEMBL3351948, “Synthesis of gallinamide A analogues as potent falcipain inhibitors and antimalarials” (J Med Chem, 2014).
Active and inactive are the calls of the source. The calls are words filed in the database; no cut-off is given here. *1 amine or outer side, *2 acyl side, *3 side chain or, on linkers, in order; H or OH if unused. Where a SMILES comes first, the peptide text is derived from it. [ ]: non-standard residue; d: D form. The star is where a group is joined. Pentenoic(2E,4S-NH2) = C[C@@H](/C=C/C(=O)[*:2])N[*:1]; X1 = CC[C@H](C)[C@@H](C(=O)*)N(C)C; NHBn = c1ccc(CN*)cc1

What was measured:
[1] = Inhibition of Plasmodium falciparum FP3 using Z-Phe-Arg-AMC as substrate incubated for 30 mins prior to substrate addition measured after 30 mins by fluorescence assay
Summary of the method: (§1)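 The assay read enzyme activity with a fluorescence-based kinetic method and reported IC50 in nM. Values are means with standard error of the mean from three experiments.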

Plasmodium falciparum [2] = test: Antiplasmodial activity against Plasmodium falciparum 3D7 trophozoite stage assessed as swollen food vacuole after 3 days by Giemsa staining-based assay; format: functional, organism-based
Falcipain 2 [3] = target: T1, Falcipain 2 (Plasmodium falciparum, UniProt Q9N6S8); test: Inhibition of Plasmodium falciparum FP2 using Z-Phe-Arg-AMC as substrate incubated for 30 mins prior to substrate addition measured after 30 mins by fluorescence assay; summary of the method: as §1
T1 sequence (Q9N6S8 whole entry): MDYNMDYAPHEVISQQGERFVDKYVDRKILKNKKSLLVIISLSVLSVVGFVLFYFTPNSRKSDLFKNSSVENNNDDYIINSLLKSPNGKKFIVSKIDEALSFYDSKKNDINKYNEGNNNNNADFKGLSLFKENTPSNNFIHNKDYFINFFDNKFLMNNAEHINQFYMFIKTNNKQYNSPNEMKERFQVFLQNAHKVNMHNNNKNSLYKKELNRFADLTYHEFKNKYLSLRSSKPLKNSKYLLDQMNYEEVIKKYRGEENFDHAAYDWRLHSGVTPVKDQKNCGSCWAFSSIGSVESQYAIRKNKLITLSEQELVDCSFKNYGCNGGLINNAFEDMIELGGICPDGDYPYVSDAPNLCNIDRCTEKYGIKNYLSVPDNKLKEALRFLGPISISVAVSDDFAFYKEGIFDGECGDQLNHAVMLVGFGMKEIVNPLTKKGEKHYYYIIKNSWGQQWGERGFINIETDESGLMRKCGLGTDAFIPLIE

Plasmodium falciparum [4] = test: Antiplasmodial activity against chloroquine-sensitive Plasmodium falciparum 3D7 infected in human erythrocytes by [3H]-hypoxanthine incorporation assay; format: functional, organism-based
Summary of the method: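 IC50 against the chloroquine-sensitive 3D7 strain was measured by [3H]-hypoxanthine incorporation in cultured parasites. Values are means with standard error of the mean from three experiments.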

[5] = target: Procathepsin L (Homo sapiens) (UniProt P07711); test: Inhibition of human cathepsin L expressed in Pichia pastoris using N-Cbz-Phe-Arg-7-amino-4-methylcoumarin as substrate incubated for 90 mins prior to substrate addition measured after 30 mins by fluorescence assay
Plasmodium falciparum [6] = test: Inhibition of Plasmodium falciparum AP-M17
Plasmodium falciparum [7] = test: Inhibition of Plasmodium falciparum AP-M1
Plasmodium falciparum [8] = test: Inhibition of Plasmodium falciparum AP-M18
[9] = Cytotoxicity against […] cells assessed as cell viability by AlamarBlue assay; format: cell-based; details: Homo sapiens
Plasmodium falciparum [10] = test: Antiplasmodial activity against Plasmodium falciparum 3D7 trophozoite stage assessed as swollen food vacuole at <5 nM after 3 days by Giemsa staining-based assay; format: functional, organism-based
Plasmodium falciparum [11] = test: Antiplasmodial activity against multidrug-resistant Plasmodium falciparum Dd2 infected in human erythrocytes by [3H]-hypoxanthine incorporation assay; format: functional, organism-based
Summary of the method: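 Chloroquine-resistant P. falciparum Dd2 strain; IC50 reported with standard error of the mean from three experiments.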

Falcipain 2 [12] = target: T1, Falcipain 2; test: Inhibition of FP2' in Plasmodium falciparum trophozoite stage after 1 hr by SDS-PAGE analysis
[13] = Inhibition of FP3 in Plasmodium falciparum trophozoite stage after 1 hr by SDS-PAGE analysis
[14] = Inhibition of FP1 in Plasmodium falciparum trophozoite stage after 1 hr by SDS-PAGE analysis
Falcipain 2 [15] = target: T1, Falcipain 2; test: Inhibition of FP2 in Plasmodium falciparum trophozoite stage after 1 hr by SDS-PAGE analysis
Plasmodium falciparum [16] = test: Antiplasmodial activity against Plasmodium falciparum 3D7; format: functional, organism-based
Summary of the method: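 Chloroquine-sensitive P. falciparum 3D7 cultures; growth inhibition read out as [3H]-hypoxanthine incorporation; IC50 reported with standard error of the mean from three experiments.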

Procathepsin L (Homo sapiens), sequence (P07711 114-333 limits assumed): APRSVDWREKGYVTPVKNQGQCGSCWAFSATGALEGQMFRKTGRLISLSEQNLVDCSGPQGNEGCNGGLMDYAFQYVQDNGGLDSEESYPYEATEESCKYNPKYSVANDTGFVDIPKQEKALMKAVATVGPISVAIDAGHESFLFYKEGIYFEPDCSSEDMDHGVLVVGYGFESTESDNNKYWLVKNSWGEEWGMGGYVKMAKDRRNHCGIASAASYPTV

| Structure (SMILES) | IC50 [1] [nM] | Activity (Plasmodium falciparum [2]) | IC50 (Falcipain 2 [3]) [nM] | IC50 (Plasmodium falciparum [4]) [nM] | inhibition [5] | INH (Plasmodium falciparum [6]) [µM] | INH (Plasmodium falciparum [7]) [µM] | INH (Plasmodium falciparum [8]) [µM] | IC50 [9] [nM] | Activity (Plasmodium falciparum [10]) | IC50 (Plasmodium falciparum [11]) [nM] | IC50 (Falcipain 2 [12]) [nM] | IC50 [13] [nM] | IC50 [14] [nM] | IC50 (Falcipain 2 [15]) [nM] | IC50 (Plasmodium falciparum [16]) [nM] |
| --- | --- | --- | --- | --- | --- | --- | --- | --- | --- | --- | --- | --- | --- | --- | --- | --- |
| CC(C)C[C@H](NC(=O)[C@H](CC(C)C)NC(=O)[C@H](C(C)C)N(C)C)C(=O)N[C@@H](C)/C=C/C(=O)N[C@@H](C)C(=O)Nc1nccs1 | 34000 | Active | 2500 | 1100 |  |  |  |  |  |  |  |  |  |  |  |  |
| COC1=CC(=O)N(C(=O)/C=C/[C@H](C)NC(=O)[C@H](CC(C)C)NC(=O)[C@H](CC(C)C)NC(=O)[C@H](C(C)C)N(C)C)[C@H]1Cc1ccc(O)cc1 | 81.4 |  | 5.25 | 20 | Active | > 10 | > 10 | > 10 | 18900 | Active | 67 |  |  |  |  |  |
| CC[C@H](C)[C@@H](C(=O)N[C@@H](CC(C)C)C(=O)N[C@@H](CC(C)C)C(=O)N[C@@H](C)/C=C/C(=O)N[C@@H](C)C(=O)NCc1ccccc1)N(C)C | > 25000 | Active | 10500 | 540 | Active | > 10 | > 10 | > 10 | > 50000 |  | 421 |  |  |  |  |  |
| COC1=CC(=O)N(C(=O)/C=C/[C@H](C)NC(=O)[C@H](CC(C)C)NC(=O)[C@H](CC(C)C)NC(=O)[C@H](C(C)C)N(C)C)[C@H]1C | 292 | Active | 6.78 | 89.3 | Active | > 10 | > 10 | > 10 | 14200 |  | 302 |  |  |  |  |  |
| COC1=CC(=O)N(C(=O)CC[C@H](C)NC(=O)[C@H](CC(C)C)NC(=O)[C@H](CC(C)C)NC(=O)[C@H](C(C)C)N(C)C)[C@H]1C | > 50000 | inactive | 3710 | 4380 |  |  |  |  |  |  |  |  |  |  |  |  |
| CC[C@H](C)[C@@H](C(=O)O[C@@H](CC(C)C)C(=O)N[C@@H](CC(C)C)C(=O)N[C@@H](C)/C=C/C(=O)N1C(=O)C=C(OC)[C@@H]1C)N(C)C [GALLINAMIDE A] |  |  |  |  |  |  |  |  |  |  |  | 8.5 | 22 | 140 | 8.5 | 50 |
| CO[C@H]1CC(=O)N(C(=O)CC[C@H](C)NC(=O)[C@H](CC(C)C)NC(=O)[C@H](CC(C)C)NC(=O)[C@H](C(C)C)N(C)C)[C@H]1C | > 50000 | inactive | > 50000 | > 50000 |  |  |  |  |  |  |  |  |  |  |  |  |
| CC(C)C[C@H](NC(=O)[C@H](CC(C)C)NC(=O)[C@H](C(C)C)N(C)C)C(=O)N[C@@H](C)/C=C/C(=O)N[C@@H](C)C(=O)NCc1ccccc1 | > 25000 | Active | 11500 | 320 | Active | > 10 | > 10 | > 10 | > 50000 |  | 378 |  |  |  |  |  |
| CO[C@H]1CC(=O)N(C(=O)/C=C/[C@H](C)NC(=O)[C@H](CC(C)C)NC(=O)[C@H](CC(C)C)NC(=O)[C@H](C(C)C)N(C)C)[C@H]1C | 163 | Active | 2.81 | 210 |  |  |  |  |  |  |  |  |  |  |  |  |
| COC1=CC(=O)N(C(=O)/C=C/[C@H](C)NC(=O)[C@H](CC(C)C)NC(=O)[C@H](CC(C)C)NC(=O)[C@H](C(C)C)N(C)C)[C@H]1Cc1c[nH]c2ccccc12 | 66.7 |  | 12 | 9.7 | Active | > 10 | > 10 | > 10 | 8500 | Active | 29 |  |  |  |  |  |
| CC(C)C[C@H](NC(=O)[C@H](CC(C)C)NC(=O)[C@H](C(C)C)N(C)C)C(=O)N[C@@H](C)/C=C/C(=O)N1C(=O)C=C(OCc2ccccc2)[C@@H]1C(C)C | 182 |  | 6.86 | 62 |  |  |  |  |  | Active |  |  |  |  |  |  |
| COC1=CC(=O)N(C(=O)/C=C/[C@H](C)NC(=O)[C@H](CC(C)C)NC(=O)[C@H](CC(C)C)NC(=O)[C@H](C(C)C)N(C)C)[C@H]1C(C)C | 131 |  | 9.52 | 16.6 | Active | > 10 | > 10 | > 10 | 9650 | Active | 165 |  |  |  |  |  |
| CC(C)C[C@H](NC(=O)[C@H](CC(C)C)NC(=O)[C@@H]1CCCN1C)C(=O)N[C@@H](C)/C=C/C(=O)N[C@@H](C)C(=O)NCc1ccccc1 | 46000 | Active | 6000 | 6600 |  |  |  |  |  |  |  |  |  |  |  |  |
| CC(C)C[C@H](NC(=O)[C@H](CC(C)C)NC(=O)[C@H](C(C)C)N(C)C)C(=O)N[C@@H](C)/C=C/C(=O)N1CC(OCc2ccccc2)=CC1=O | 196 |  | 9.59 | 96 |  |  |  |  |  | Active |  |  |  |  |  |  |
| CC(C)C[C@H](NC(=O)[C@H](CC(C)C)NC(=O)[C@@H](C(C)C)N(C)C)C(=O)N[C@@H](C)/C=C/C(=O)N[C@@H](C)C(=O)NCc1ccccc1 | > 25000 | Active | 3400 | 5400 | Active | > 10 | > 10 | > 10 | > 50000 |  | 170 |  |  |  |  |  |
| COC1=CC(=O)N(C(=O)/C=C/[C@H](C)NC(=O)[C@H](CC(C)C)NC(=O)[C@H](CC(C)C)NC(=O)[C@H](C(C)C)N(C)C)C1 | 225 |  | 24.8 | 57.3 | Active | > 10 | > 10 | > 10 | 16300 | Active | 419 |  |  |  |  |  |
| CC[C@H](C)[C@@H](C(=O)N[C@@H](CC(C)C)C(=O)N[C@@H](CC(C)C)C(=O)N[C@H](C(=O)N[C@@H](C)/C=C/C(=O)N[C@@H](C)C(=O)NCc1ccccc1)C(C)C)N(C)C (X1-LLV[Pentenoic(2E,4S-NH2)]A-NHBn) | > 50000 | Active | > 50000 | > 50000 |  |  |  |  |  |  |  |  |  |  |  |  |
| CC[C@H](C)[C@@H](C(=O)N[C@@H](CC(C)C)C(=O)N[C@@H](CC(C)C)C(=O)N[C@H](C(=O)N[C@@H](C)/C=C/C(=O)N[C@@H](C)C(=O)N1C[C@@H](O)C[C@H]1C(=O)OC)C(C)C)N(C)C | > 50000 | Active | > 50000 | > 50000 |  |  |  |  |  |  |  |  |  |  |  |  |
| CC[C@H](C)[C@@H](C(=O)N[C@@H](CC(C)C)C(=O)N[C@@H](CC(C)C)C(=O)N[C@@H](C)/C=C/C(=O)N[C@@H](C)C(=O)N1C[C@@H](O)C[C@H]1C(=O)OC)N(C)C | > 50000 | Active | 7700 | 1900 |  |  |  |  |  |  |  |  |  |  |  |  |
